Experimental data reported in ChEMBL document CHEMBL1641444, “Synthesis and evaluation of 6-[1-(2-[(18)F]fluoro-3-pyridyl)-5-methyl-1H-1,2,3-triazol-4-yl]quinoline for positron emission tomography imaging of the metabotropic glutamate receptor type 1 in brain” (Bioorg Med Chem, 2011).

Columns and labels:
[1] = biological target: T1, Metabotropic glutamate receptor 1 (Homo sapiens, UniProt Q13255); test: Binding affinity to mGluR1
[2] = biological target: T1, Metabotropic glutamate receptor 1; test: Binding affinity to human mGluR1
[3] = biological target: Metabotropic glutamate receptor 1 (Rattus norvegicus) (UniProt P23385); test: Binding affinity to mGluR1 in Sprague-Dawley rat olfactory bulb at 0.023 nM after 30 mins by autoradiography in presence of 1 uM of mGluR5 antagonist MPEP; details: tested as the 18F-labelled form
Summary of the method: (§1)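 Rat brain sections were preincubated 3 × 5 min at room temperature in 50 mM Tris–HCl, pH 7.4, with 1.2 mM MgCl2 and 2 mM CaCl2. They were then incubated 30 min at room temperature in fresh buffer with 0.023 nM [18F]ligand, alone or with MPEP at two levels. Sections were washed 3 × 5 min in cold buffer, rinsed in cold water and dried. Imaging-plate autoradiography followed; regional PSL/mm2 was taken minus 1.5 PSL/mm2 background. Means ± SD, n = 6–8 per group.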

[4] = biological target: Metabotropic glutamate receptor 1 (Rattus norvegicus) (UniProt P23385); test: Binding affinity to mGluR1 in Sprague-Dawley rat olfactory bulb at 0.023 nM after 30 mins by autoradiography in presence of 10 uM of mGluR5 antagonist MPEP; details: tested as the 18F-labelled form; summary of the method: as §1
[5] = biological target: Metabotropic glutamate receptor 1 (Rattus norvegicus) (UniProt P23385); test: Binding affinity to mGluR1 in Sprague-Dawley rat striatum at 0.023 nM after 30 mins by autoradiography; details: tested as the 18F-labelled form; summary of the method: as §1
[6] = biological target: Metabotropic glutamate receptor 1 (Rattus norvegicus) (UniProt P23385); test: Binding affinity to mGluR1 in Sprague-Dawley rat thalamus at 0.023 nM after 30 mins by autoradiography in presence of 1 uM of mGluR5 antagonist MPEP; format: tissue-based; details: tested as the 18F-labelled form; summary of the method: as §1
[7] = biological target: Metabotropic glutamate receptor 1 (Mus musculus, UniProt P97772); test: Binding affinity to mouse mGluR1
[8] = biological target: Metabotropic glutamate receptor 1 (Rattus norvegicus) (UniProt P23385); test: Binding affinity to mGluR1 in Sprague-Dawley rat cerebral cortex at 0.023 nM after 30 mins by autoradiography; format: tissue-based; details: tested as the 18F-labelled form; summary of the method: as §1
[9] = biological target: Metabotropic glutamate receptor 1 (Rattus norvegicus) (UniProt P23385); test: Binding affinity to mGluR1 in Sprague-Dawley rat brain assessed as decrease of total binding at 0.023 nM after 30 mins by autoradiography in presence of 10 uM of mGluR5 antagonist MPEP; format: tissue-based; design: scale not given: the % may be the effect or the level left; summary of the method: as §1
[10] = biological target: Metabotropic glutamate receptor 1 (Rattus norvegicus) (UniProt P23385); test: Binding affinity to mGluR1 in Sprague-Dawley rat hippocampus at 0.023 nM after 30 mins by autoradiography in presence of 10 uM of mGluR5 antagonist MPEP; format: tissue-based; details: tested as the 18F-labelled form; summary of the method: as §1
[11] = biological target: Metabotropic glutamate receptor 1 (Rattus norvegicus) (UniProt P23385); test: Binding affinity to mGluR1 in Sprague-Dawley rat whole brain at 0.023 nM after 30 mins by autoradiography in presence of mGluRl antagonist FPTQ
Summary of the method: (§2)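 Sections were incubated as for the regional assay: 0.023 nM [18F]ligand, 30 min at room temperature, in 50 mM Tris–HCl pH 7.4 with MgCl2 and CaCl2, after 3 × 5 min preincubation. Unlabeled ligand or JNJ-16259685 was co-incubated to define specific binding. Sections were washed cold and exposed to imaging plates. ROIs covered the whole brain; values are PSL/mm2 minus background. n = 6–8.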

[12] = biological target: Metabotropic glutamate receptor 1 (Rattus norvegicus) (UniProt P23385); test: Binding affinity to mGluR1 in Sprague-Dawley rat pons-medulla at 0.023 nM after 30 mins by autoradiography in presence of 1 uM of mGluR5 antagonist MPEP; details: tested as the 18F-labelled form; summary of the method: as §1
[13] = biological target: Metabotropic glutamate receptor 1 (Rattus norvegicus) (UniProt P23385); test: Binding affinity to mGluR1 in Sprague-Dawley rat whole brain at 0.023 nM after 30 mins by autoradiography in presence of mGluRl antagonist JNJ-16259685; summary of the method: as §2
[14] = biological target: Metabotropic glutamate receptor 1 (Rattus norvegicus) (UniProt P23385); test: Binding affinity to mGluR1 in Sprague-Dawley rat pons-medulla at 0.023 nM after 30 mins by autoradiography in presence of 10 uM of mGluR5 antagonist MPEP; details: tested as the 18F-labelled form; summary of the method: as §1
[15] = biological target: Metabotropic glutamate receptor 1 (Rattus norvegicus) (UniProt P23385); test: Binding affinity to mGluR1 in Sprague-Dawley rat cerebellum at 0.023 nM after 30 mins by autoradiography in presence of 10 uM of mGluR5 antagonist MPEP; format: tissue-based; details: tested as the 18F-labelled form; summary of the method: as §1
[16] = biological target: Metabotropic glutamate receptor 1 (Rattus norvegicus) (UniProt P23385); test: Binding affinity to mGluR1 in Sprague-Dawley rat olfactory bulb at 0.023 nM after 30 mins by autoradiography; details: tested as the 18F-labelled form; summary of the method: as §1
[17] = biological target: Metabotropic glutamate receptor 1 (Rattus norvegicus) (UniProt P23385); test: Binding affinity to mGluR1 in Sprague-Dawley rat cerebellum at 0.023 nM after 30 mins by autoradiography in presence of 1 uM of mGluR5 antagonist MPEP; format: tissue-based; details: tested as the 18F-labelled form; summary of the method: as §1
[18] = biological target: Metabotropic glutamate receptor 1 (Rattus norvegicus) (UniProt P23385); test: Binding affinity to mGluR1 in Sprague-Dawley rat striatum at 0.023 nM after 30 mins by autoradiography in presence of 1 uM of mGluR5 antagonist MPEP; format: tissue-based; details: tested as the 18F-labelled form; summary of the method: as §1
[19] = biological target: Metabotropic glutamate receptor 1 (Rattus norvegicus) (UniProt P23385); test: Binding affinity to mGluR1 in Sprague-Dawley rat cerebral cortex at 0.023 nM after 30 mins by autoradiography in presence of 1 uM of mGluR5 antagonist MPEP; format: tissue-based; details: tested as the 18F-labelled form; summary of the method: as §1
[20] = biological target: Metabotropic glutamate receptor 1 (Rattus norvegicus) (UniProt P23385); test: Binding affinity to mGluR1 in Sprague-Dawley rat thalamus at 0.023 nM after 30 mins by autoradiography in presence of 10 uM of mGluR5 antagonist MPEP; details: tested as the 18F-labelled form; summary of the method: as §1
[21] = biological target: Metabotropic glutamate receptor 1 (Rattus norvegicus) (UniProt P23385); test: Binding affinity to mGluR1 in Sprague-Dawley rat pons-medulla at 0.023 nM after 30 mins by autoradiography; details: tested as the 18F-labelled form; summary of the method: as §1
[22] = biological target: Metabotropic glutamate receptor 1 (Rattus norvegicus) (UniProt P23385); test: Binding affinity to mGluR1 in Sprague-Dawley rat whole brain assessed as reduction of total radioactivity at 0.023 nM after 30 mins by autoradiography in presence of mGluRl antagonist FPTQ; design: scale not given: the % may be the effect or the level left
[23] = biological target: Metabotropic glutamate receptor 1 (Rattus norvegicus) (UniProt P23385); test: Binding affinity to mGluR1 in Sprague-Dawley rat cerebellum at 0.023 nM after 30 mins by autoradiography; format: tissue-based; details: tested as the 18F-labelled form; summary of the method: as §1
[24] = biological target: Metabotropic glutamate receptor 1 (Rattus norvegicus) (UniProt P23385); test: Binding affinity to mGluR1 in Sprague-Dawley rat hippocampus at 0.023 nM after 30 mins by autoradiography; format: tissue-based; details: tested as the 18F-labelled form; summary of the method: as §1
[25] = biological target: Metabotropic glutamate receptor 1 (Rattus norvegicus) (UniProt P23385); test: Binding affinity to mGluR1 in Sprague-Dawley rat striatum at 0.023 nM after 30 mins by autoradiography in presence of 10 uM of mGluR5 antagonist MPEP; format: tissue-based; details: tested as the 18F-labelled form; summary of the method: as §1
[26] = biological target: Metabotropic glutamate receptor 1 (Rattus norvegicus) (UniProt P23385); test: Binding affinity to mGluR1 in Sprague-Dawley rat thalamus at 0.023 nM after 30 mins by autoradiography; format: tissue-based; details: tested as the 18F-labelled form; summary of the method: as §1
[27] = biological target: Metabotropic glutamate receptor 1 (Rattus norvegicus) (UniProt P23385); test: Binding affinity to mGluR1 in Sprague-Dawley rat cerebral cortex at 0.023 nM after 30 mins by autoradiography in presence of 10 uM of mGluR5 antagonist MPEP; format: tissue-based; details: tested as the 18F-labelled form; summary of the method: as §1
[28] = biological target: Metabotropic glutamate receptor 1 (Rattus norvegicus) (UniProt P23385); test: Binding affinity to mGluR1 in Sprague-Dawley rat hippocampus at 0.023 nM after 30 mins by autoradiography in presence of 1 uM of mGluR5 antagonist MPEP; format: tissue-based; details: tested as the 18F-labelled form; summary of the method: as §1

T1 sequence (Q13255 whole entry): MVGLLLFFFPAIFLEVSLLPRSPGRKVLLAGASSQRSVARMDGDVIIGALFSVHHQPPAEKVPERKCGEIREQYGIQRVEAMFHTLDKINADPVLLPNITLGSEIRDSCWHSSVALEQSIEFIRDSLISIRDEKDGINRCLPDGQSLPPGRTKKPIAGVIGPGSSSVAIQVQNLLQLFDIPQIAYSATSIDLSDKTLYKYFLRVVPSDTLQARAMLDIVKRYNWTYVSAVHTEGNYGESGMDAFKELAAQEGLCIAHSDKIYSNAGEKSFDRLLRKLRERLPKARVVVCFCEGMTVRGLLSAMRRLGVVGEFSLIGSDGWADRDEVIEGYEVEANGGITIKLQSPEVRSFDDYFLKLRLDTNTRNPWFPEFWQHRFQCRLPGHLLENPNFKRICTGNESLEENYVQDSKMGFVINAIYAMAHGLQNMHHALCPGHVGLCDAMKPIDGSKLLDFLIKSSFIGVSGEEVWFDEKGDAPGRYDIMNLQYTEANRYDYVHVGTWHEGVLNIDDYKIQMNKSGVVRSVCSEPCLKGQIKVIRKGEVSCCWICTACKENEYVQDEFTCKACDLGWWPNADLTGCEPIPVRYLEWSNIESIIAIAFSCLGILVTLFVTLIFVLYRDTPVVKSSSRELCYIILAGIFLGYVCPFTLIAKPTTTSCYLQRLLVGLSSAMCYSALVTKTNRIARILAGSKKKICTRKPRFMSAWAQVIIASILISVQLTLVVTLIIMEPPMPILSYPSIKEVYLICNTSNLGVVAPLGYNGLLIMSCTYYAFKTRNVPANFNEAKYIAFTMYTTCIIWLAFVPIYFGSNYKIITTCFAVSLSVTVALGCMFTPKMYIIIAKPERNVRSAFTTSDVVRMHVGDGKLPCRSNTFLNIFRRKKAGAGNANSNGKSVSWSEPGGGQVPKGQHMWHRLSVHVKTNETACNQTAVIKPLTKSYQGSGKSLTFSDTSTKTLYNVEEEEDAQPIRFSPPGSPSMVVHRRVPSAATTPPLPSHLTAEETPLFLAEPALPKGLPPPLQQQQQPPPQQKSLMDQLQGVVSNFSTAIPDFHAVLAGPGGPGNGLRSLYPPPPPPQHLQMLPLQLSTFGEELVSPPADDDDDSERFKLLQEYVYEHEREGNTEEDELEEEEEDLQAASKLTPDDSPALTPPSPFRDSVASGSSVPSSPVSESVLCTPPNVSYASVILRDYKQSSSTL
Metabotropic glutamate receptor 1 (Rattus norvegicus), sequence (P23385 19-1199 limits assumed): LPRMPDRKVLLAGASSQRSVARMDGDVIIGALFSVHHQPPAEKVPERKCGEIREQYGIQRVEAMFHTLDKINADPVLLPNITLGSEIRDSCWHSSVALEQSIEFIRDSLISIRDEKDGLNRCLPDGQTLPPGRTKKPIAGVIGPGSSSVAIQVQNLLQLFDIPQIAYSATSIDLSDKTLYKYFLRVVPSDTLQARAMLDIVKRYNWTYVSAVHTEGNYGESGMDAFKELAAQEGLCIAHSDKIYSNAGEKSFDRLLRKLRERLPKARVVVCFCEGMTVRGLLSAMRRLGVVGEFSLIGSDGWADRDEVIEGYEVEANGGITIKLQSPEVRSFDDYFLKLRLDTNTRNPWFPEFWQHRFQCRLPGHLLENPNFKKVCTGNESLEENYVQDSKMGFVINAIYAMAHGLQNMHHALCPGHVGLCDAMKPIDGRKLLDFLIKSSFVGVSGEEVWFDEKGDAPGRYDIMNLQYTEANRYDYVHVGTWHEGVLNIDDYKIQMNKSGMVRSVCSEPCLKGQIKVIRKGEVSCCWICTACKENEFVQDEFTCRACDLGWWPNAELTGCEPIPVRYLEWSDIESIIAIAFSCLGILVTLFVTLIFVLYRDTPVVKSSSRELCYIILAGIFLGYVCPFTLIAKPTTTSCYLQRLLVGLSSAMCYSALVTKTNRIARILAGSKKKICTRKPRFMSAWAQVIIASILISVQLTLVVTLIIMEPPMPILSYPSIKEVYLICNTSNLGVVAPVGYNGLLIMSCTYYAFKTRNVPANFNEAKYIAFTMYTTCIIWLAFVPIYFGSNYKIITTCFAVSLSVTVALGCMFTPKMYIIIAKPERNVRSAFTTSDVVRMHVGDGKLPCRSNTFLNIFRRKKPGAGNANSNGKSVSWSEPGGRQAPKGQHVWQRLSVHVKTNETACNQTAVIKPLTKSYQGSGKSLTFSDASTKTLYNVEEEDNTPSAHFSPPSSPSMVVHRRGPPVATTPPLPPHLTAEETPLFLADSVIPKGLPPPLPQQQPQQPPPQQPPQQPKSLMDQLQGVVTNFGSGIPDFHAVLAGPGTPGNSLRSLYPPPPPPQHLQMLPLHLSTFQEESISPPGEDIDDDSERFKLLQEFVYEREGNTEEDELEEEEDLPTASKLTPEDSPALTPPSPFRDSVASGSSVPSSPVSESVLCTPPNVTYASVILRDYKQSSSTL
Metabotropic glutamate receptor 1 (Mus musculus, UniProt P97772), sequence (P97772 whole entry): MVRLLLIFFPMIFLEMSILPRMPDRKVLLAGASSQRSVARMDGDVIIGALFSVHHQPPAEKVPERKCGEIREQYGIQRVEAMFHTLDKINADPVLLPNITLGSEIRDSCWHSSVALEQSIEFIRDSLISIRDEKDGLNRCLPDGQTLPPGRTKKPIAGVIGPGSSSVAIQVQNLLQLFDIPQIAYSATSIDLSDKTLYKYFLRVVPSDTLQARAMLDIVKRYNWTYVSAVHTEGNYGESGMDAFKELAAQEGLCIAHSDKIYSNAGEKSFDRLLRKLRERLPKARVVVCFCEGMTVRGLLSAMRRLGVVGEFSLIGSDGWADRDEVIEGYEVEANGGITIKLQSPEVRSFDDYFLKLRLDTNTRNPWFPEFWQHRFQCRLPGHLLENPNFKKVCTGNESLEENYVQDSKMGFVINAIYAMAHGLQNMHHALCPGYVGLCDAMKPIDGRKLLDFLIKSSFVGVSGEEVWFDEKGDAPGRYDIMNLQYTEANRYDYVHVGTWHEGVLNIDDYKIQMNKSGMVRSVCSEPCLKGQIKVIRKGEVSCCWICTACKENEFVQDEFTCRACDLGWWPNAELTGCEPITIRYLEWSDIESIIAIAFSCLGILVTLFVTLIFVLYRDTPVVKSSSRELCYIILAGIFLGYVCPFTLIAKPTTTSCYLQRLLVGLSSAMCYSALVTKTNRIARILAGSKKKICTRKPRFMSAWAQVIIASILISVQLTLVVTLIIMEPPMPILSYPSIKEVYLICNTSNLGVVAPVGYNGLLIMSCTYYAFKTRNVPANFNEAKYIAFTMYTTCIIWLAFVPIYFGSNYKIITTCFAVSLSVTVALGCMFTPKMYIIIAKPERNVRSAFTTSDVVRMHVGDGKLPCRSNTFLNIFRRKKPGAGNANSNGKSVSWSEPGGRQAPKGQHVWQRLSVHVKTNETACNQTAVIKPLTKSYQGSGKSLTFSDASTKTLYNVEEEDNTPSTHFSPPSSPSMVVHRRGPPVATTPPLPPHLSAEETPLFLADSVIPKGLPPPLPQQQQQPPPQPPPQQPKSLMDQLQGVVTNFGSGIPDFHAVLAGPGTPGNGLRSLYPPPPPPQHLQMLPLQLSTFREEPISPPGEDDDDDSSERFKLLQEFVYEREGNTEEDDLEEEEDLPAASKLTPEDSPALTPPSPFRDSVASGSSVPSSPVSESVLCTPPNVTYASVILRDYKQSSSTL

CO[C@H]1CC[C@@H](C(=O)c2ccc3nc4c(cc3c2)CCCO4)CC1
Ki [1]: 0.34 nM

COCCN([11CH3])Cc1ccc2nc3sc(C(=O)N(C)C4CCCCC4)cn3c2c1
Ki [1]: 4.8 nM

CCc1cc2cc(C(=O)[C@H]3CC[C@@H](OC)CC3)ccc2nc1[11CH3]
Ki [1]: 0.87 nM

CCCN1Cc2cc(-c3nnn(-c4cccnc4[18F])c3C)ccc2C1=O
Ki [1]: 0.4 nM

Cc1c(-c2ccc3ncccc3c2)nnn1-c1cccnc1F
IC50 [2]: 3.6 nM | Activity [3]: 76 PSL/mm2 | Activity [4]: 49 PSL/mm2 | Activity [5]: 70.7 PSL/mm2 | Activity [6]: 169 PSL/mm2 | IC50 [7]: 1.4 nM | Activity [8]: 28.2 PSL/mm2 | Activity [9]: 30% | Activity [10]: 69.4 PSL/mm2 | Activity [11]: 0.6 PSL/mm2 | Activity [12]: 15.2 PSL/mm2 | Activity [13]: 0.5 PSL/mm2 | Activity [14]: 9.5 PSL/mm2 | Activity [15]: 285 PSL/mm2 | Activity [16]: 88.7 PSL/mm2 | Activity [17]: 398 PSL/mm2 | Activity [18]: 61.7 PSL/mm2 | Activity [19]: 23.6 PSL/mm2 | Activity [20]: 116 PSL/mm2 | Activity [21]: 17.5 PSL/mm2 | Activity [22]: < 3% | Activity [23]: 409 PSL/mm2 | Activity [24]: 112 PSL/mm2 | Activity [25]: 40.1 PSL/mm2 | Activity [26]: 189 PSL/mm2 | Activity [27]: 15.7 PSL/mm2 | Activity [28]: 97.4 PSL/mm2
